Source: article PMC4618641 (Pharmacology Research & Perspectives, 2015)
pIC50: −log10 of the molar value. “Also recorded” adds a separate entry of the source.

How the values were obtained:
[1] = test system: DU145TXR cells; experiment: Potentiation assay; format: cell-based, human; settings: 10 nmol/L - 25 μmol/L inhibitor, 48 h
Outline: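 Paclitaxel-selected DU145TXR (maintained in 10 nmol/L paclitaxel) seeded, then after 48 h co-treated 48 h with 500 nmol/L paclitaxel plus inhibitor at 10 nmol/L–25 μmol/L (400X DMSO solutions), triplicate wells; parallel run without paclitaxel. MTT read at 570 minus 720 nm. Survival relative to DMSO-treated wells without inhibitor; ≥6 replicates from ≥2 experiments. PC50 from a four-parameter variable-slope fit.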

[2] = test system: DU145TXR cells; experiment: Dose-dependent sensitization to paclitaxel; format: cell-based, human; settings: for Synergy with paclitaxel (isobologram): DU145TXR, 5, 10, 25 μmol/L compound
[3] = test system: DU145 cells; experiment: Intrinsic cytotoxicity assay; format: cell-based, human; settings: for pIC50: Homo sapiens, DU-145, 48 h, read-out: IC50 (compound alone, estimated)
Outline: (§1)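 Cells seeded at 2 × 10^4 cells/mL, grown 48 h, then exposed 48 h to test compound at 0.05–50 μmol/L from 200X DMSO solutions, with DMSO controls (n = 12/plate). PBS rinse, then fresh medium for 24 h and MTT for 4 h; A570 minus A720, blank subtracted. Survival is relative to DMSO; ≥6 replicates, ≥2 experiments. IC50 from a four-parameter fit constrained 0–100. HFL1 grown in F-12K on collagen-treated surfaces.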

[4] = test system: P-gp; settings: in the presence of the transport substrate verapamil; ref Brewer et al. [2014]; cited from earlier work
[5] = test system: P-gp; settings: ref Brewer et al. [2014]; cited from earlier work
[6] = test system: DU145TXR cells; experiment: Reversal of resistance to doxorubicin; format: cell-based, human; settings: 25 μmol/L compound, data not shown
[7] = test system: HFL1 cells; experiment: Intrinsic cytotoxicity assay; format: cell-based, human; settings: for Decrease in cell viability: HFL1, 25 μmol/L compound, not shown; for pIC50: Homo sapiens, HFL1, 48 h, read-out: IC50 (compound alone, estimated)
Outline: as §1

[8] = test system: DU145TXR cells; experiment: Intrinsic cytotoxicity assay; format: cell-based, human; settings: for pIC50: Homo sapiens, 48 h, read-out: IC50 (compound alone, estimated)
Outline: as §1

[9] = test system: DU145 human prostate cancer cells; experiment: MTT cell viability assay, chemotherapeutics on naïve DU145; format: cell-based
Outline: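 DU145 in RPMI-1640 with 10% FBS, seeded at 2 × 10^4 cells/mL, then after 48 h given a paclitaxel (or doxorubicin) range from 400X DMSO dilutions for 48 h. PBS rinse, fresh medium 24 h, then MTT 4 h; formazan dissolved in DMSO, read at 570 minus 720 nm. Survival relative to DMSO controls (n = 12/plate); ≥9 replicates from ≥3 experiments.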

[10] = test system: DU145TXR cells; experiment: MTT cell viability assay, chemotherapeutics on multidrug-resistant DU145TXR; format: cell-based, human

COC(=O)c1ccc(C(c2c(O)oc3ccccc3c2=O)c2c(O)oc3ccccc3c2=O)cc1 [Compound 19, methyl 4-[bis(2-hydroxy-4-oxochromen-3-yl)methyl]benzoate]
Effect on sensitivity of DU145TXR to 500 nmol/L paclitaxel [1]: no apparent effect | Effect on sensitivity of DU145TXR to 500 nmol/L paclitaxel ([1]; listed as compound 19): no effect on the toxicity of paclitaxel | Effect on cell viability in sensitization experiments ([2]; DU145TXR, paclitaxel, 5, 10, 25 μmol/L compound): did not show any effect on cell viability | pIC50 [3]: 4.00 | Inhibition of verapamil-stimulated ATP hydrolysis [4]: inhibit ATP hydrolysis | Effect on nucleotide binding (ESR, SL-ATP) [5]: directly interfered with nucleotide binding

Cc1cc(C)c(-c2cc(NC(=O)CSc3n[nH]c(C4CC4)n3)n(-c3ccccc3)n2)cc1C [Compound 29, 2-[(5-cyclopropyl-1H-1,2,4-triazol-3-yl)sulfanyl]-N-[2-phenyl-5-(2,4,5-trimethylphenyl)pyrazol-3-yl]acetamide]
Effect on sensitivity of DU145TXR to 500 nmol/L paclitaxel [1]: strongly affected the sensitivity | Synergy with paclitaxel (isobologram) [2]: strong synergistic effect | Resensitization to doxorubicin [6]: resensitized the MDR prostate cancer cells to doxorubicin to levels that are comparable with the naïve DU145 cell line | Decrease in cell viability [7]: 35% | pIC50 [7]: 4.38 | pIC50 [3]: 4.47 | pIC50 [8]: 4.41 | Inhibition of verapamil-stimulated ATP hydrolysis [4]: inhibit ATP hydrolysis | Effect on nucleotide binding (ESR, SL-ATP) [5]: did not affect nucleotide-binding characteristics

CCC(C(=O)N1CCN(c2ccc(OC)cc2)CC1)n1nc(C)c2sc3ccccc3c2c1=O (centres unmarked) [Compound 34, 2-[1-[4-(4-methoxyphenyl)piperazin-1-yl]-1-oxobutan-2-yl]-4-methyl-[1]benzothiolo[2,3-d]pyridazin-1-one]
Effect on sensitivity of DU145TXR to 500 nmol/L paclitaxel [1]: strongly affected the sensitivity | Synergy with paclitaxel (isobologram) [2]: strong synergistic effect | Resensitization to doxorubicin [6]: resensitized the MDR prostate cancer cells to doxorubicin to levels that are comparable with the naïve DU145 cell line | Decrease in cell viability [7]: 23% | pIC50 [7]: 3.88 | pIC50 [3]: 4.36 | pIC50 [8]: 3.39 | Inhibition of verapamil-stimulated ATP hydrolysis [4]: inhibit ATP hydrolysis | Effect on nucleotide binding (ESR, SL-ATP) [5]: directly interfered with nucleotide binding

CCOC(=O)C1(CCCc2ccccc2)CCCN(C(=O)c2ccc3c(c2)OCO3)C1 (centres unmarked) [Compound 45, ethyl 1-(1,3-benzodioxole-5-carbonyl)-3-(3-phenylpropyl)piperidine-3-carboxylate]
Effect on sensitivity of DU145TXR to 500 nmol/L paclitaxel [1]: strongly affected the sensitivity | Synergy with paclitaxel (isobologram) [2]: strong synergistic effect | Resensitization to doxorubicin [6]: resensitized the MDR prostate cancer cells to doxorubicin to levels that are comparable with the naïve DU145 cell line | Decrease in cell viability [7]: 13% | pIC50 [7]: 4.21 | Cells killed ([3]; DU145, 25 μmol/L compound, not shown): 31% | pIC50 [3]: 4.39 | Cells killed ([8]; DU145TXR, 25 μmol/L compound, not shown): 36% | pIC50 [8]: 3.97 | Inhibition of verapamil-stimulated ATP hydrolysis [4]: inhibit ATP hydrolysis | Effect on nucleotide binding (ESR, SL-ATP) [5]: directly interfered with nucleotide binding

CC(=O)O[C@H]1C(=O)[C@@]2(C)[C@H]([C@H](OC(=O)c3ccccc3)[C@]3(O)C[C@H](OC(=O)[C@H](O)[C@@H](NC(=O)c4ccccc4)c4ccccc4)C(C)=C1C3(C)C)[C@]1(OC(C)=O)CO[C@@H]1C[C@@H]2O [Paclitaxel, paclitaxel]
Survival at 500 nmol/L paclitaxel [9]: < 10% | Survival at 500 nmol/L paclitaxel ([10]; DU145TXR): > 85% | pIC50 ([10]; read-out: IC50 of chemotherapeutic alone, DU145TXR, 48 h incubation, MTT): 5.42

COc1ccc(CCN(C)CCCC(C#N)(c2ccc(OC)c(OC)c2)C(C)C)cc1OC (centres unmarked) [Verapamil, verapamil, reference compound]
pIC50 [3]: 4.12 | pIC50 [8]: 3.68

COc1cccc2c1C(=O)c1c(O)c3c(c(O)c1C2=O)C[C@@](O)(C(=O)CO)C[C@@H]3O[C@H]1C[C@H](N)[C@H](O)[C@H](C)O1 [doxorubicin]
Fold resistance (IC50 DU145TXR / IC50 DU145) ([10]; DU145TXR compared to DU145): over eightfold; also recorded: about eightfold
